From PubChem
hERG rescue: hERG rescue from dofetilide block, primary screen, cell-based, CHO-hERG, FluxOR thallium flux, dofetilide IC70 | Voltage-gated inwardly rectifying potassium channel KCNH2 (Homo sapiens), Q12809 | dofetilide IC70 present | activation (rescue from dofetilide block), less the hit threshold, % at 10 µM | actives 0.51% (n = 310,000);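 active means activation above the mean of controls blocked by dofetilide plus 5 SD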;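 further: thallium influx through hERG after potassium depolarization seen as dye fluorescence rise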
KCNK3 inh: human KCNK3 channel inhibitors, primary screen, CHO cells, FluxOR thallium flux, B-score; Potassium channel subfamily K member 3 (Homo sapiens), O14649; FluxOR fluorescence; stronger effect = lower value; actives 0.84% (n = 340,000); B-score at 10 µM;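 active means B-score under library mean minus 4 SD, starting fluorescence ratio at most library mean plus 5 SD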;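 further: more negative B-score means stronger inhibition of thallium flux through KCNK3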
Target sequence (O14649 whole entry, looked up): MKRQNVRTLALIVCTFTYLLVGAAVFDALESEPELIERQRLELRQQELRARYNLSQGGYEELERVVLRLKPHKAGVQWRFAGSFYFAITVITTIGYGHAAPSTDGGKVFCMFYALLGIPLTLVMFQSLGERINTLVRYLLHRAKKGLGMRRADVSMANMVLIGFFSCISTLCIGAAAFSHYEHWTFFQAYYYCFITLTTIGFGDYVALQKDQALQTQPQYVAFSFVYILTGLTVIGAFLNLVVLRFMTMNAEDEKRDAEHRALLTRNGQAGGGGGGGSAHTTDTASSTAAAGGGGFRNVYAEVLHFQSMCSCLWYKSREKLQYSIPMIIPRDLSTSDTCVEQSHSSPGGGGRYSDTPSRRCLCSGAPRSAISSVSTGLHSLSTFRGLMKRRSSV
KCNQ1 inh: inhibitors of human KCNQ1 channel, primary screen, cell-based, thallium flux, high-throughput; B-score at 10 µM; Potassium voltage-gated channel subfamily KQT member 1 (Homo sapiens), P51787; CHO-K1 KCNQ1, FluxOR thallium flux fluorescence; stronger effect = higher value; actives 1.3% (n = 310,000); AID 2642, 2010;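 active means compounds whose thallium flux B-score, printed positive for inhibition, exceeds three library SD while starting fluorescence stays within three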;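 further: channel opened by potassium depolarization with thallium stimulus after 20 min compound exposure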
Kir21 inh: inhibitors of mouse Kir2.1 inward-rectifier potassium channel | HEK293-Kir2.1, FluxOR thallium flux fluorescence; stronger effect = lower value | B-score at 10 µM | actives 0.85% (n = 310,000);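 active means fluorescence ratio B-score at or below minus 3 SD of library scores, with starting-brightness B-score within 2 SD, cut at about -4.2 in these data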;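 further: channel flux triggered by added potassium and thallium sulfate stimulus; B-score of peak minus minimum fluorescence over baseline after thallium stimulus; more negative B-score means stronger Kir2.1 block with less thallium influx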
KCNK9 block: KCNK9 potassium channel inhibitors, primary screen, HEK293 cells, thallium flux. actives 1.2% (n = 310,000). AID 488922, 2010. Potassium channel subfamily K member 9 (Homo sapiens), Q9NPC2. B-score at 10 µM. FluxOR thallium flux fluorescence; stronger effect = lower value;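 active means ratio B-score over 3 SD below the library mean, with starting fluorescence within 5 SD of its mean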;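 further: negative B-score means less thallium flux so channel inhibition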
KCNQ1 pot: potentiators or activators of KCNQ1 channel, primary screen, cell-based, thallium flux, high-throughput. Potassium voltage-gated channel subfamily KQT member 1 (Homo sapiens), P51787. CHO-K1 KCNQ1, thallium flux FluxOR fluorescence; stronger effect = higher value. B-score at 10 µM. actives 0.35% (n = 310,000). AID 2648, 2010;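 active means fluorescence ratio B-score, a plate-corrected score, at least three library SD, with initial intensity B-score within 5 SD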
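System: Stable KCNQ1 CHO-K1 line | Incubation: 90 min dye loading and 20 min compound exposure, both at room temperature | Measure: Ratio B score | Medium: Assay buffer for compound exposure, DMSO matched across wells | Compound dosing: Single-concentration screen | Probe or stimulus: K+/Tl+ depolarizing stimulus | Measured by: Kinetic FluxOR fluorescence, 10 s baseline plus 110 s post-stimulus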
An asterisk follows results filed as active; i = inactive; nt = no result shown. This is a sample that favours compounds with a hit; in the whole collection about 3.8% have one here.

SMILES	hERG rescue	KCNK3 inh	KCNQ1 inh	Kir21 inh	KCNK9 block	KCNQ1 pot
COc1ccc(OC)c(NC(=S)N2CCN(C/C=C/c3ccccc3)CC2)c1	49*	i	i	-1.3	i	i
Cc1ccccc1CC(=O)NC1CCN(Cc2ccccc2)CC1	8.2*	i	i	0.44	i	i
Cc1nn(C)cc1[C@@H]1C[C@H]2CN(Cc3cccc(Cl)c3)C(=O)[C@]23CCCN13	-8	i	i	0.81	i	i
N/C(=N\c1nc(CSc2nc3ccccc3s2)cc(=O)[nH]1)Nc1ccc(F)cc1	-12	i	i	-1.5	i	i
Nc1nc(-c2c(Cl)cccc2Cl)no1	5.7*	i	i	3.2	i	i
O=C(Nc1cc(-c2ccccc2)sc1C(=O)O)c1cccc(F)c1	-11	i	6*	0.67	i	i
Cn1c(=O)c2c(nc(N3CCN(c4ccccn4)CC3)n2Cc2ccccc2Cl)n(C)c1=O	-7	i	i	-0.64	i	i
CC(NS(=O)(=O)c1cc(C(F)(F)F)ccc1Cl)C(=O)N(C)C1CCN(C)CC1 (stereo not drawn)	nt	i	nt	nt	nt	nt
COc1ccc(C(=O)N=c2sc3c(C)ccc(OC)c3n2C)cc1	-10	i	i	-0.42	-7*	i
CC(C)(C)c1ccc(C(=O)Nn2cnnc2)cc1	-8	i	i	-0.56	i	i
NC(=O)c1cc(S(=O)(=O)N2CCN(c3ccc([N+](=O)[O-])cc3)CC2)cs1	-9	i	7*	-1.6	i	i
O=C(Nc1cccc(-n2cnnn2)c1)c1ccncc1	-5	i	i	-0.04	i	i
COc1cc(/C=C2\C(=N)N3N=C(S(C)(=O)=O)SC3=NC2=O)ccc1OCCOc1ccccc1C	-8	i	6*	1.4	i	i
CCOc1ccc(C(Nc2cccnc2)c2cc(Cl)c3cccnc3c2O)cc1 (stereo not drawn)	-11	i	8*	-1.7	i	i
CCOc1ccc(Cc2c(Cl)nc(SC)nc2N(C)C)cc1	-10	i	i	-0.05	-7.6*	i
O=S(=O)(Nc1cccnc1)c1ccc(C2CCCCC2)cc1	-6	i	i	-1.1	i	i
COc1ccc(C(=O)N/N=C/c2ccc3cccc(OCc4ccccc4)c3n2)cc1	-3	i	i	0.23	i	i
COC(=O)c1sc(NC(=O)COc2cccc3ccccc23)nc1C	9.0*	i	i	1.6	i	i
CC(C)(C)C(=O)Nc1ccc(C(=O)NNC(=O)Cc2ccccc2)cc1	-9	i	i	0	i	i
CCn1nccc1C(=O)Nc1ccc(Cl)cn1	-8	i	i	1.8	i	i
COc1ccc(Nc2nc(N)c3ccccc3n2)c(OC)c1	-4	i	i	-5.1*	i	i
COc1ccc(C(=O)/C(=C\c2ccco2)N2C=CC=CC2=C(C#N)C#N)cc1	-19	i	i	-9.9*	i	i
CC(=O)Nc1cccc(C(=O)OC(C(=O)c2ccc(C)cc2)c2ccccc2)c1 (stereo not drawn)	-13	i	i	-0.32	i	i
COCCCNCCCCOc1c(Cl)cc(C)cc1Br	-17	i	i	-6*	i	i
COc1cc(C(=O)N2CCN(S(=O)(=O)c3ccc(Cl)cc3)CC2)ccc1OCC(=O)N1CCOCC1	nt	i	nt	nt	nt	nt
SMILES	hERG rescue	KCNK3 inh	KCNQ1 inh	Kir21 inh	KCNK9 block	KCNQ1 pot
Cc1cc(Cl)ccc1OCC(=O)Nc1ccccc1C(=O)N1CCOCC1	-12	i	i	-4.5*	i	i
Cc1sc2ncnc(NCC3COc4ccccc4O3)c2c1C (stereo not drawn)	-21	i	i	-0.79	i	i
Nc1nc(Cl)nc2c1ncn2[C@H]1C[C@H](O)[C@@H](CO)O1	-3	i	i	0.21	i	i
O=S(=O)(NCCc1nc2ccccc2[nH]1)c1ccccc1	nt	i	nt	nt	nt	nt
Cc1occc1C(=O)NCCCCNC(=O)c1ccoc1C	-9	i	i	-0.34	i	i
CCN(Cc1ccncc1)C(=O)c1cc(COc2ccc(F)cc2Cl)on1	-4	i	i	-1.4	i	i
Cc1ccccc1OCc1nc2ccccc2c(=O)n1/N=C/c1c[nH]c2ccccc12	-4	i	i	0.16	i	i
CC(Oc1ccc(Br)cc1Br)C(=O)Nc1cccnc1 (stereo not drawn)	12*	i	i	1	i	i
O=C1CCC(=O)N1OCCOc1ccccc1	-7	i	i	-0.99	i	i
O=C(Nc1n[nH]c(C(F)(F)F)n1)C1CC1	4.7*	i	i	-0.67	i	i
CC(CCc1ccccc1)NC(=O)CCc1cn(C)c2ccccc12 (stereo not drawn)	-6	i	i	-5.6*	i	i
Cc1c(Cl)cccc1NC(=S)NCCC(c1ccccc1)c1ccccc1	-5	i	11*	1.2	i	i
C/C(=N\Nc1ccc(F)cc1F)c1ccccc1O	-10	i	i	0.02	i	i
CC(C)NC(=O)CN(CCc1ccccc1)S(C)(=O)=O	-2	i	i	0.42	i	i
CCOc1cccc(-c2c(C(=O)N/N=C(\C)c3ccccn3)nnn2-c2nonc2N)c1	-14	i	i	-0.5	-7*	i
O=C1C(Cl)=C(NCc2cccnc2)C(=O)c2ccccc21	-17	i	9*	-0.84	i	i
O=C(NCc1ccccc1)c1onc(CSc2ccc(F)cc2)c1C(=O)NCCCN1CCOCC1	-15	i	i	-0.98	i	14*
